Measured values reported in article PMC4306518 (Journal of Medicinal Chemistry, 2014).
Where two headings read alike, the source gives them in different places.

Tests used:
bsNOS [1] = biological target: T1, bsNOS (Bacillus subtilis, UniProt O34453); experiment: Imidazole displacement assay, spectral binding constant
T1 sequence (O34453 1-363): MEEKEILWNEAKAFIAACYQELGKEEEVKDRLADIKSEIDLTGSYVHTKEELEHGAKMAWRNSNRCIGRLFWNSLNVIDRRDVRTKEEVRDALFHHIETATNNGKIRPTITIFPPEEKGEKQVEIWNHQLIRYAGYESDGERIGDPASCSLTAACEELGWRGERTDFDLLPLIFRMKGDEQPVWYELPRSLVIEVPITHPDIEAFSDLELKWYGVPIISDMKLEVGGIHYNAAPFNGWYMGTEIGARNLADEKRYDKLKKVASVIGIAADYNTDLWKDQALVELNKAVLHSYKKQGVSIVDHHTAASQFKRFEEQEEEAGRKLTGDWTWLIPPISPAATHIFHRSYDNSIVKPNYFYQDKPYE

B. subtilis = experiment: Effect of acriflavine and NOS inhibitors on B. subtilis survival; assay type: cell-based, Bacillus subtilis
Method in brief: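 WT (ATCC 23857) and Δnos B. subtilis grown separately to OD600 ≈ 1.0, diluted to OD600 0.6 in LB, then brought up in M9 minimal medium with or without test compound (500 μM final) and/or acriflavine (800 μM final). Treated 30 min at 30 °C, serially diluted in M9, plated on LB agar + 0.5% glucose, 37 °C overnight. CFU counted; % survival relative to untreated cells; ≥3 replicates, mean ± SEM, Student's t test.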

rat nNOS = rat nNOS (Rattus norvegicus, UniProt P29476); experiment: Ki with mammalian NOS isoforms: nNOS; assay type: biochemical; details: 6 compared to 2
rat nNOS, sequence (P29476 whole entry, canonical isoform): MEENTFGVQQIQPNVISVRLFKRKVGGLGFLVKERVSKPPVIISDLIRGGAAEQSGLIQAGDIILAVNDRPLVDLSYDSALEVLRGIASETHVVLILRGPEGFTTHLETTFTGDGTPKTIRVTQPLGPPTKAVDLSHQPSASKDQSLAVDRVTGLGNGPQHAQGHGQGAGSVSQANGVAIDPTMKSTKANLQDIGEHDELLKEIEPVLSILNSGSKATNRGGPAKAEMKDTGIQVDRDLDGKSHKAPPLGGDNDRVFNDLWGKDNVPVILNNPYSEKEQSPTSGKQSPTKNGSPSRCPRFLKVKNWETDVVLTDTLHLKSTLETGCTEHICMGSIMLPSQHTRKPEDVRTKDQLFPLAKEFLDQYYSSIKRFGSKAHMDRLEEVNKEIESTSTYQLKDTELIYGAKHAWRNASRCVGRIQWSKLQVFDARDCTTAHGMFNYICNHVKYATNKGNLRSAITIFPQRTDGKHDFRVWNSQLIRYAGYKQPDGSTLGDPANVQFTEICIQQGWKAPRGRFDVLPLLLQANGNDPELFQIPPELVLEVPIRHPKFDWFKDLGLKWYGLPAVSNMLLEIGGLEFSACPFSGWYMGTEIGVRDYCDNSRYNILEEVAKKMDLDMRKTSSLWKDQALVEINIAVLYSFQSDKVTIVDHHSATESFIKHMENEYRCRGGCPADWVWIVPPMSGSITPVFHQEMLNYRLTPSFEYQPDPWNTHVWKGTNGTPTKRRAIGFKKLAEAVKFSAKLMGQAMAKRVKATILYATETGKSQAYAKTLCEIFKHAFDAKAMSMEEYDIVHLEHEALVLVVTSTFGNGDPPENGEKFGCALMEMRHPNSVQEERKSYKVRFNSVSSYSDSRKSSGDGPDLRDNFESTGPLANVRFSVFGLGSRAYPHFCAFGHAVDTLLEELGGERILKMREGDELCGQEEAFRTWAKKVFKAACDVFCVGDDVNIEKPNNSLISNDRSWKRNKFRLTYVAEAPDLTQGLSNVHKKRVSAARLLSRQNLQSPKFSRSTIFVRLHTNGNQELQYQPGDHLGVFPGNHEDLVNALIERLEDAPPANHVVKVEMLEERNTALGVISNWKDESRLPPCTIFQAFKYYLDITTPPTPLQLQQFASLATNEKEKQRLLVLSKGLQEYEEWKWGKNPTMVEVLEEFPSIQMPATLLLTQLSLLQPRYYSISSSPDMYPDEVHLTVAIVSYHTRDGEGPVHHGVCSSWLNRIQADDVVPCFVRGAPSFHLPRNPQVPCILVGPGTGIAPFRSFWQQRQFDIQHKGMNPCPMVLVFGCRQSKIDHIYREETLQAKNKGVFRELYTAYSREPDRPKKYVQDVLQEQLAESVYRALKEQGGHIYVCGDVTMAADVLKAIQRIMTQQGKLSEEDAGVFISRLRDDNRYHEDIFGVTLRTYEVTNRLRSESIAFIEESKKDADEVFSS

bsNOS [2] = biological target: T1, bsNOS; details: read-out: imidazole KD bsNOS; used to calculate KS; cited from earlier work
iNOS = iNOS (Homo sapiens, UniProt P35228); details: read-out: imidazole KD iNOS; used to calculate KS; cited from earlier work
iNOS, sequence (P35228 74-504 limits assumed): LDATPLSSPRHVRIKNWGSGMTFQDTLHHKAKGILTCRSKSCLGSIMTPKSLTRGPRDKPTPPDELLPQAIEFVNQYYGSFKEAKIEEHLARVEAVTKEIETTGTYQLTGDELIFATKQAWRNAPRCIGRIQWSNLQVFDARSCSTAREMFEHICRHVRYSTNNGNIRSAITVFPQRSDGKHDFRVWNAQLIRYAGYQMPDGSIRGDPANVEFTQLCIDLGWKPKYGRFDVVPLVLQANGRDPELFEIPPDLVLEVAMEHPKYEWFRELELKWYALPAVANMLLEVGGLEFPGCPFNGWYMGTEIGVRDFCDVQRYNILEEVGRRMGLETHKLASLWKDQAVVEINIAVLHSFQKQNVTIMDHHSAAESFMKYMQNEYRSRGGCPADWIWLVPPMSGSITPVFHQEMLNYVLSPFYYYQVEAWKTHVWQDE

[3] = KS bsNOS (+H4B), presence of 50 μM H4B
[4] = KS bsNOS (−H4B), absence of H4B

NC(=NCCCC(N)C(=O)O)NO [N-ω-hydroxy-L-arginine (L-NNA), N-ω-hydroxy-L-arginine, reference compound]
Kd (bsNOS [1]; [3]): 1.9 ± 0.1 µM

Cc1cc(N)nc(CCc2cc(N)cc(CCc3cc(C)cc(N)n3)c2)c1 [compound 1]
fold difference in binding (KS) to bsNOS in presence vs absence of H4B (bsNOS [1]; 50 μM H4B vs no H4B): 2 fold
Kd (bsNOS [1]; [3]): 1.9 ± 0.1 µM
Kd (bsNOS [1]; [4]): 0.91 ± 0.08 µM

Cc1cc(N)nc(CCc2cc(CN)cc(CCc3cc(C)cc(N)n3)c2)c1 [compound 2]
bacterial growth inhibition (in words) (B. subtilis; B. subtilis): good inhibitor of bacterial growth
Kd (bsNOS [1]; [3]): 47 ± 2 µM
Kd (bsNOS [1]; [4]): 15 ± 3 µM

Cc1cc(N)nc(CCc2cc(CCCN)cc(CCc3cc(C)cc(N)n3)c2)c1 [compound 3]
Kd (bsNOS [1]; [3]): 19 ± 1 µM
Kd (bsNOS [1]; [4]): 16 ± 1 µM

CNc1cc(C)cc(CCc2cc(C#N)cc(CCc3cc(C)cc(N)n3)c2)n1 [compound 4, 3-(2-(6-Amino-4-methylpyridin-2-yl)ethyl)-5-(2-(4-methyl-6-(methylamino)pyridin-2-yl)ethyl)benzonitrile]
Kd (bsNOS [1]; [3]): 19 ± 2 µM
Kd (bsNOS [1]; [4]): 12 ± 1 µM

Cc1cc(N)nc(CCc2cc(CN)cc(CCc3ccc4cc[nH]c4n3)c2)c1 [compound 6, 6-(3-(2-(1H-Pyrrolo[2,3-b]pyridin-6-yl)ethyl)-5-(aminomethyl)phenethyl)-4-methylpyridin-2-amine]
Kd (bsNOS [1]; [3]): 12 ± 4 µM
Kd (bsNOS [1]; [4]): 10 ± 2 µM
fold decrease of potency toward nNOS compared to 2 (rat nNOS): > 4 fold

c1c[nH]cn1 [imidazole]
Kd (bsNOS [2]): 384 µM
Kd (iNOS): 158 µM

acriflavine [reference compound]
bacterial growth, % of control (B. subtilis; ACR alone (800 μM), 30 min): 23%
